PubChem BioAssay
Inconclusive results are not listed.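 Rule for the calls, unless noted: active = viability increase at or above a cutoff of the median across tested compounds plus 3 SD (cut at about 8.5% in these data, passing the limit was not always enough); inconclusive = some gains above the cutoff, reason not given; inactive = the rest.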

Assays:
[1] = OD615 S. cerevisiae growth inhibition, permissive medium, pilot counter-assay, permissive growth control for S. cerevisiae lifespan shortening project (AID 705;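 active = growth inhibition above 25% in both replicates, a cutoff set 3 SD above the mean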); details: OD615, 24 h, at 10 µM, stronger effect = higher value
In short: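 Material: engineered DeaD yeast; Compound: one dose 10 µM, DMSO 0.25% final; Detection: absorbance (optical density) at 615 nm; Buffer or medium: permissive raffinose/galactose medium; Timing: 24 h exposure, 30 °C.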

[2] = Restrictive medium S. cerevisiae growth inhibition, OD615, pilot screen of yeast lifespan reduction project, restrictive growth control (AID 706;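 active = growth inhibition above a set limit, 3 SD over mean compound inhibition, in both replicates, cut at about 43% in these data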;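 note: modified DeaD lifespan yeast strain shifted to restrictive glucose medium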); details: OD615, 48 h, at 10 µM, stronger effect = higher value
In short: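 Buffer or medium: restrictive glucose medium (CSMM-D); test system: modified S. cerevisiae; doses: single dose of 10 µM compound final, 0.25% DMSO; schedule: 48 h compound exposure at 30 °C; detection: absorbance (optical density) measured at 615 nm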

[3] = viability gain of MRP-1-high H69AR cells under doxorubicin, pilot screen, MRP-1 activator project, CellTiter-Glo, duplicate (AID 807); details: H69AR viability with doxorubicin, CellTiter-Glo luminescence; at 10 µM; stronger effect = higher value;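 note: compound pretreatment 18-22 h then 72 h combined with doxorubicin; 0% = doxorubicin alone and 100% = vehicle without doxorubicin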
[4] = growth suppression of beta-catenin knockout HCT116, pilot screen, human colon tumor cells (AID 823;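 active = cell viability at or below a set limit in both duplicate runs, the limit being the all-compound median minus 4 SD, cut at about 23% in these data, passing the limit was not always enough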;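 note: 0% = wells killed by 20 µM Hyamine and 100% = untreated DMSO cell wells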); details: CellTiter-Glo, 60 h, at 10 µM, stronger effect = lower value
[5] = growth suppression of PTEN-deleted HCT116, pilot screen, cell-based, HCT116 clonal line, CellTiter-Glo (AID 824;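 active = viability at or below 27.92% in each of two runs, the all-compound median minus 4 SD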;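 note: 0% = 20 µM Hyamine control and 100% = vehicle cell control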); details: 60 h, at 10 µM, stronger effect = lower value
[6] = inhibitors of the yeast RAM network, pilot screen, dse1pr::URA3 reporter, 5-FOA selection (AID 869;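 active = inhibition over a set limit, the all-compound mean plus 3 SD, in both replicate runs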;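 note: 0% = DMSO wells with no growth and 100% = 10 µM 1-NA-PP1 with full growth; RAM network block rescues cells from 5-FOA so hits raise OD615 growth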); details: S. cerevisiae dse1pr::URA3 5-FOA growth, OD615, 2 d; at 10 µM; stronger effect = higher value; strain carries analog-sensitive mutant Cbk1 kinase
[7] = RAM signaling pathway blockade in yeast – S. cerevisiae, Pdr1DBD-CYC8 efflux-inhibited sensitized strain, primary screen (AID 1298;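 active = RAM network inhibition above 8.4% in each of two replicates, 3 SD over the compound average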;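 note: 0% = DMSO untreated cells without growth and 100% = 10 µM 1-NA-PP1 full growth; higher means more yeast growth rescued from 5-FOA killing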); details: S. cerevisiae cbk1-as DSE1-URA3 strain, 5-FOA growth OD615, 2 d; at 50 µM; stronger effect = higher value

c1ccc(-c2noc(CSc3nnnn3-c3ccccc3)n2)cc1
inactive: growth inhibition [1] -10.7% | growth inhibition [2] 22.4% | viability increase [3] 0.25% | viability [4] 97.8% | viability [5] 94% | inhibition [6] 0.485% | RAM network inhibition [7] 3.86%

Cn1c(C(=O)N2CCN(Cc3ccc4c(c3)OCO4)CC2)cc2c(=O)n(C)c3ccccc3c21
inactive: growth inhibition [1] -1.14% | growth inhibition [2] 0.725% | viability increase [3] -1.54% | viability [4] 67.9% | viability [5] 71.9% | inhibition [6] 3.29% | RAM network inhibition [7] 0.67%

CSc1nc(C)nc2c1c(=O)n(C)c(=O)n2C
inactive: growth inhibition [1] 9.37% | growth inhibition [2] 6.23% | viability increase [3] -1.42% | viability [4] 108% | viability [5] 94.2% | inhibition [6] 0.68% | RAM network inhibition [7] 0.26%

COc1ccc(-c2csc(N3CCN(C(=O)c4ccco4)CC3)n2)cc1
inactive: growth inhibition [1] -13% | growth inhibition [2] 19% | viability increase [3] 2.74% | viability [4] 98.5% | viability [5] 85.1% | inhibition [6] 0.95% | RAM network inhibition [7] 2.04%

COc1ccc(-c2noc(-c3cccc(OC)c3OC)n2)cc1OC
inactive: growth inhibition [1] -8.92% | growth inhibition [2] -10.4% | viability increase [3] -1.07% | viability [4] 102% | viability [5] 94.3% | inhibition [6] 2.87% | RAM network inhibition [7] 2.97%

CNC(=O)c1c(NC(=O)c2nc3ccccc3s2)sc2c1CCC2
inactive: growth inhibition [1] 1.6% | growth inhibition [2] -6.17% | viability increase [3] -3.81% | viability [4] 67.5% | viability [5] 61% | inhibition [6] 0.625% | RAM network inhibition [7] 5.05%

C=CCOC(=O)C1CC=CCC1C(=O)Oc1ccc(F)cc1F (stereo not given)
inactive: growth inhibition [1] -18.3% | growth inhibition [2] -15.3% | viability increase [3] -1.32% | viability [4] 100% | viability [5] 94% | inhibition [6] 2.56% | RAM network inhibition [7] 1.82%

COc1ccc(Cl)cc1C(=O)NCC(c1ccco1)N1CCCC1 (stereo not given)
inactive: growth inhibition [1] -8.88% | growth inhibition [2] -4.32% | viability increase [3] -3.47% | viability [4] 81% | viability [5] 80.7% | inhibition [6] 2.23% | RAM network inhibition [7] 10.1%

COc1cccc(-c2cc(C(F)(F)F)nc(N3CCOCC3)n2)c1
inactive: growth inhibition [1] -4.32% | growth inhibition [2] -9.04% | viability increase [3] 0.16% | viability [4] 73.5% | viability [5] 77.8% | inhibition [6] 1.38% | RAM network inhibition [7] 6.83%

O=C(NCCCc1ccccc1)c1ccncc1
inactive: growth inhibition [1] 1.08% | growth inhibition [2] 0.81% | viability increase [3] -0.23% | viability [4] 98.4% | viability [5] 99.4% | inhibition [6] 0.45% | RAM network inhibition [7] 6.46%

COc1cc(S(=O)(=O)N2CCN(Cc3ccc4c(c3)OCO4)CC2)c(C)cc1C
inactive: growth inhibition [1] -4.19% | growth inhibition [2] -11.6% | viability increase [3] -4.77% | viability [4] 57.5% | viability [5] 71.1% | inhibition [6] 2.5% | RAM network inhibition [7] 5.84%

CCCC(=O)C1=C(O)C(C(=O)OC)C(C)(C)CC1=N (stereo not given)
inactive: growth inhibition [1] 1.4% | growth inhibition [2] -3.15% | viability increase [3] -0.38% | viability [4] 100% | viability [5] 101% | inhibition [6] 1.01% | RAM network inhibition [7] -0.57%

COc1cc2[nH]c(=O)n(CCCCCC(=O)N3CCN(c4ccccc4)CC3)c(=O)c2cc1OC
inactive: growth inhibition [1] -20.4% | growth inhibition [2] -2.1% | viability increase [3] -4.46% | viability [4] 58.5% | viability [5] 52.5% | inhibition [6] 1.25% | RAM network inhibition [7] 0.58%

O=C(Cn1c(CN2CCCCC2)nc2ccccc2c1=O)NC1CCCCC1
inactive: growth inhibition [1] -7.65% | growth inhibition [2] -24.4% | viability increase [3] -2.4% | viability [4] 95.4% | viability [5] 88% | inhibition [6] -0.59% | RAM network inhibition [7] -1.71%

COC(=O)C1CCN(C(c2cccs2)c2sc3nc(C)nn3c2O)CC1 (stereo not given)
inactive: growth inhibition [1] -3.2% | growth inhibition [2] 1.52% | viability increase [3] -1.54% | viability [4] 102% | viability [5] 96.4% | inhibition [6] 1.68% | RAM network inhibition [7] 1.07%
